Published values gathered from unrelated publications.
Target: Dual specificity testis-specific protein kinase 1 (TESK1, Homo sapiens, UniProt Q15569)

SMILES | effect on | mode | technique | tested at | endpoint | result
Cc1ccc(C(=O)Nc2ccc(CN3CCN(C)CC3)c(C(F)(F)F)c2)cc1C#Cc1cnc2cccnn12 | enzyme activity | inhibitor |  | 23.5 nM | remaining activity | 100%
O=C1CCc2cc(Nc3cc(OC4CCOCC4)c([N+](=O)[O-])cc3Cl)ccc2N1 | cell-free assay |  | competition with immobilised ligand | 1 µM | remaining binding | 92%
COc1cc(Nc2cnc(C#N)c(O[C@H](C)CN(C)C)n2)ncc1-c1cnn(C)c1 | enzyme activity | inhibitor | radiometric | 1 µM | remaining activity | 110%
COc1cc(/C=C/C(=O)CC(=O)/C=C/c2ccc(O)c(OC)c2)ccc1O | enzyme activity | inhibitor |  | 1 µM | activity vs control | 101%
CC(C)(O)[C@H]1CC[C@H](Nc2ccc3ncc(-c4cccc(C(F)(F)F)c4)n3n2)CC1 | enzyme activity | inhibitor |  | 1 µM | remaining activity | 83.5%
O=C(Nc1cnn(-c2csc(C(=O)NC3COC3)c2)c1)Nc1ccccc1Cl | enzyme activity | inhibitor |  | 5 µM | remaining activity | 100%
Nc1ncnc2occ(-c3ccc(NC(=O)Nc4cc(C(F)(F)F)ccc4F)cc3)c12 | cell-free assay | inhibitor |  | 20 µM | remaining signal | 7.4%
Cc1sc(C(=O)NC2COC2)cc1-n1cc(NC(=O)Nc2c(F)cccc2Cl)cn1 | enzyme activity | inhibitor |  | 10 µM | remaining activity | 88%
c1ccc(N2CCN(Cc3nc4ccccc4[nH]3)CC2)nc1 | binding |  | competition with immobilised ligand | 1 µM | remaining binding | 97%
